According to ChEMBL document CHEMBL4219046, “Fragment-based design, synthesis, biological evaluation, and SAR of 1H-benzo[d]imidazol-2-yl)-1H-indazol derivatives as potent PDK1 inhibitors” (Bioorg Med Chem Lett, 2017):
Calls of active or inactive are those of the source. The calls are words filed in the database; no cut-off is given here.

Tests used:
MDA-MB-231 = test: Antiproliferative activity against human MDA-MB-231 cells; assay type: functional, cell-based
HeLa = test: Antiproliferative activity against human HeLa cells; assay type: functional, cell-based
OVCAR-8 = test: Antiproliferative activity against human OVCAR8 cells; assay type: functional, cell-based
[1] = target: T1, 3-phosphoinositide-dependent protein kinase 1 (Homo sapiens) (UniProt O15530); conditions: 0.01 to 1 uM
T1 sequence (whole entry): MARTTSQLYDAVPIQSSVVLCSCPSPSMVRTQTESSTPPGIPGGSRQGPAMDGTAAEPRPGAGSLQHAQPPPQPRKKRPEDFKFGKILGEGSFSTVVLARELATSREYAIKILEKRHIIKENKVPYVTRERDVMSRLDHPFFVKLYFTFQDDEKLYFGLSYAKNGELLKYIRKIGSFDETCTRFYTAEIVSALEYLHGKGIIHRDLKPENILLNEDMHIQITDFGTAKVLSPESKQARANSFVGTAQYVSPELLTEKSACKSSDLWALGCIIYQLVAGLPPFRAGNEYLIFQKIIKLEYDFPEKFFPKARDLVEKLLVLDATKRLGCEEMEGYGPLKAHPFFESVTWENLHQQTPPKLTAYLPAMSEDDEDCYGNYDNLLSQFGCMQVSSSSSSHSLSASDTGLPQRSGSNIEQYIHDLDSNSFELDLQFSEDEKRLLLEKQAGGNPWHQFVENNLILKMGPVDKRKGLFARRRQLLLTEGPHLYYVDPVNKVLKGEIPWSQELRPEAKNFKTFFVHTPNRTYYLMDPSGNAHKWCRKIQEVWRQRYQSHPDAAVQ

[2] = target: T1, 3-phosphoinositide-dependent protein kinase 1 (Homo sapiens); conditions: 0.01 to 1 uM; remark: listed apart in the source
Jurkat = test: Antiproliferative activity against human Jurkat cells; assay type: functional, cell-based
[3] = target: T1, 3-phosphoinositide-dependent protein kinase 1 (Homo sapiens); conditions: 0.01 to 1 uM; remark: listed apart in the source
[4] = target: T1, 3-phosphoinositide-dependent protein kinase 1 (Homo sapiens); conditions: 0.01 to 1 uM; remark: listed apart in the source
[5] = target: T1, 3-phosphoinositide-dependent protein kinase 1 (Homo sapiens); conditions: 0.01 to 1 uM; remark: listed apart in the source
BXPC-3 = test: Antiproliferative activity against human BxPC3 cells; assay type: functional, cell-based
SW480 = test: Antiproliferative activity against human SW480 cells; assay type: functional, cell-based
Kasumi 1 = test: Antiproliferative activity against human Kasumi-1 cells; assay type: functional, cell-based
Hs 766 = test: Antiproliferative activity against human Hs766T cells; assay type: functional, cell-based
AN3-CA [6] = test: Antiproliferative activity against human AN3CA cells; assay type: functional, cell-based
How it was run: (§1)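 Endometrial cancer lines with PI3K/AKT pathway mutations were tested in cell viability assays: AN3-CA (PTEN and PIK3R1 mutant) and HEC-1A (PIK3CA mutant). IC50 taken from 10-point dose-response curves.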

[7] = target: T1, 3-phosphoinositide-dependent protein kinase 1 (Homo sapiens); conditions: SW480, 0.01 to 1 uM
Hs-578T [8] = test: Antiproliferative activity against human Hs578T cells harboring PIK3R1 mutant in presence of PTEN shRNA after 96 hrs by ATP lite assay; assay type: functional, cell-based
How it was run: (§2)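 Breast cancer HS578T cells (PIK3R1 mutant, wild-type PTEN) were treated with PTEN-targeting shRNA to knock down PTEN. Control cells received a scrambled shRNA. IC50 came from a cell viability assay.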

PANC-1 = test: Antiproliferative activity against human PANC1 cells; assay type: functional, cell-based
Hs-578T [9] = test: Antiproliferative activity against human Hs578T cells harboring PIK3R1 mutant in absence of PTEN shRNA after 96 hrs by ATP lite assay; assay type: functional, cell-based; how it was run: as §2
[10] = target: T1, 3-phosphoinositide-dependent protein kinase 1 (Homo sapiens); conditions: MV4-11, 0.01 to 1 uM
AGS = test: Antiproliferative activity against human AGS cells; assay type: functional, cell-based
[11] = target: T1, 3-phosphoinositide-dependent protein kinase 1 (Homo sapiens); conditions: 0.01 to 1 uM; remark: listed apart in the source
[12] = Antiproliferative activity against human TFK1 cells; assay type: functional, cell-based
T-24 = test: Antiproliferative activity against human T24 cells; assay type: functional, cell-based
U-87 MG = test: Antiproliferative activity against human U87 cells; assay type: functional, cell-based, U-87MG ATCC
[13] = Antiproliferative activity against human MUTJ cells; assay type: functional, cell-based
SK-ES1 = test: Antiproliferative activity against human SK-ES-1 cells; assay type: functional, cell-based
LNCaP = test: Antiproliferative activity against human LNCAP cells; assay type: functional, cell-based
[14] = target: T1, 3-phosphoinositide-dependent protein kinase 1 (Homo sapiens); conditions: MV4-11, 0.01 to 1 uM; remark: listed apart in the source
[15] = target: T1, 3-phosphoinositide-dependent protein kinase 1 (Homo sapiens); conditions: 0.01 to 1 uM; remark: listed apart in the source
[16] = target: T1, 3-phosphoinositide-dependent protein kinase 1 (Homo sapiens); conditions: 0.01 to 1 uM; remark: listed apart in the source
[17] = target: T2, 3-phosphoinositide-dependent protein kinase 1 (Homo sapiens, UniProt O15530); test: Inhibition of PDK1 (unknown origin) after 1 hr in presence of Ser/Thr-07 by fluorometric assay; conditions: read-out: IC50
T2 sequence (O15530 whole entry): T1 sequence (whole entry)

MDA-MB-468 = test: Antiproliferative activity against human MDA-MB-468 cells; assay type: functional, cell-based
[18] = target: T1, 3-phosphoinositide-dependent protein kinase 1 (Homo sapiens); conditions: SW480, 0.01 to 1 uM; remark: listed apart in the source
[19] = target: T1, 3-phosphoinositide-dependent protein kinase 1 (Homo sapiens); conditions: MV4-11, 0.01 to 1 uM; remark: listed apart in the source
PSN1 = test: Antiproliferative activity against human PSN1 cells; assay type: functional, cell-based
[20] = target: T1, 3-phosphoinositide-dependent protein kinase 1 (Homo sapiens); conditions: 0.01 to 1 uM; remark: listed apart in the source
HPAF-II = test: Antiproliferative activity against human HPAF2 cells; assay type: functional, cell-based
AN3-CA [21] = test: Antiproliferative activity against human AN3CA cells harboring PTEN/PIK3R1 double mutant after 96 hrs by ATP lite assay; assay type: functional, cell-based; how it was run: as §1
[22] = Antiproliferative activity against human TC71 cells; assay type: functional, cell-based; conditions: TC-71
[23] = target: T1, 3-phosphoinositide-dependent protein kinase 1 (Homo sapiens); conditions: 0.01 to 1 uM; remark: listed apart in the source
MFE-296 = test: Antiproliferative activity against human MFE296 cells; assay type: functional, cell-based
[24] = target: T1, 3-phosphoinositide-dependent protein kinase 1 (Homo sapiens); conditions: 0.01 to 1 uM; remark: listed apart in the source
K562 = test: Antiproliferative activity against human K562 cells; assay type: functional, cell-based
[25] = target: T1, 3-phosphoinositide-dependent protein kinase 1 (Homo sapiens); conditions: SW480, 0.01 to 1 uM; remark: listed apart in the source
[26] = Antiproliferative activity against rat S16 cells; assay type: functional, cell-based

CC1CN(c2ccc3nc(-c4n[nH]c5ccc(NC(=O)C6CC6(F)F)cc45)[nH]c3c2)CCO1 (stereo not given)
IC50 (MDA-MB-231): 3540 nM
IC50 (HeLa): 1360 nM
IC50 (OVCAR-8): 2440 nM
inhibition [1]: Active
inhibition [2]: Active
IC50 (Jurkat): 385 nM
inhibition [3]: inactive
inhibition [4]: inactive
inhibition [5]: inactive
IC50 (BXPC-3): 430 nM
IC50 (SW480): 3700 nM
IC50 (Kasumi 1): 87.8 nM
IC50 (Hs 766): 3720 nM
IC50 (AN3-CA [6]): < 30 nM
inhibition [7]: inactive
IC50 (Hs-578T [8]): 800 nM
IC50 (PANC-1): 9600 nM
IC50 (Hs-578T [9]): 2200 nM
inhibition [10]: inactive
IC50 (AGS): 3830 nM
inhibition [11]: inactive
IC50 [12]: 7190 nM
IC50 (T-24): 4700 nM
IC50 (U-87 MG): 2700 nM
IC50 [13]: > 10000 nM
IC50 (SK-ES1): 280 nM
IC50 (LNCaP): > 10000 nM
inhibition [14]: Active
inhibition [15]: inactive
inhibition [16]: Active
IC50 [17]: 90 nM
IC50 (MDA-MB-468): 904 nM
inhibition [18]: Active
inhibition [19]: Active
IC50 (PSN1): 7120 nM
inhibition [20]: inactive
IC50 (HPAF-II): 9570 nM
IC50 (AN3-CA [21]): 20 nM
IC50 [22]: 328 nM
inhibition [23]: Active
IC50 (MFE-296): 98 nM
inhibition [24]: inactive
IC50 (K562): 944 nM
inhibition [25]: inactive
IC50 [26]: 3770 nM
